Data on 1 compound can be found in article PMC9245008 (ACS chemical biology, 2022).

By IC50 is commonly meant the concentration needed to halve the response being measured. Usually Ki stands for a measure of affinity in units of concentration, obtained from inhibition or displacement. Read a low Ki as a stronger hold on the target.

Assay [1] addresses CAMKKβ−1 (Homo sapiens, UniProt Q96RR4). Description: Dose–response of top 10 kinase hits. The class given is biochemical. As to conditions: read-out: IC50 CAMKKβ−1, n = 2.
Assay [2] has as its target CSNK1G2 (Homo sapiens, UniProt P78368). The assay is described as follows: Dose–response of top 10 kinase hits. The class given is biochemical. As to conditions: read-out: IC50 CSNK1G2, n = 2.
Assay [3] concerns the target T1, TAK1 (Homo sapiens, UniProt O43318).
T1 sequence (O43318 1-303 limits assumed): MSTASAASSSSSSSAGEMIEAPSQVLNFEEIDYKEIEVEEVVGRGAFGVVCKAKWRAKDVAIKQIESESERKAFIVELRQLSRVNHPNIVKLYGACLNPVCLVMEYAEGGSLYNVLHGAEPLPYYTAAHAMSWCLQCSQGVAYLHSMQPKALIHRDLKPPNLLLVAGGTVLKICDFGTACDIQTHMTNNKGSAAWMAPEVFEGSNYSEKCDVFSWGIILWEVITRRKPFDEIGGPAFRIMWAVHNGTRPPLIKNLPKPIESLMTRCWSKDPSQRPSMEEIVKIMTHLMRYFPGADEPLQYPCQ
Description: Potency of takinib analogues against TAK1. It is filed as biochemical.

The target in assay [4] is T2, TAK1 (Homo sapiens, UniProt O43318).
T2 sequence (O43318 with tags, fused parts or gaps limits assumed): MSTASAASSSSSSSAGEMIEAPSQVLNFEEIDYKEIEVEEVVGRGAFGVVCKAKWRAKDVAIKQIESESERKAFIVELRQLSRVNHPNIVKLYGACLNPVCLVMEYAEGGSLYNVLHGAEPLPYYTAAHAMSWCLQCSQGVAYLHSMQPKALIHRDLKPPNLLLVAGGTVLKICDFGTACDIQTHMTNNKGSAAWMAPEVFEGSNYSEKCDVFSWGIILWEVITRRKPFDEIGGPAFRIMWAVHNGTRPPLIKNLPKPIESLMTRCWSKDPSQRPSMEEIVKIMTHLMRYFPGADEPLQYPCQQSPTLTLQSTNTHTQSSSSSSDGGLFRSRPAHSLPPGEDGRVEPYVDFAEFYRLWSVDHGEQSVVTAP
Description: Dose–response of top 10 kinase hits. The class given is biochemical. The following applies: read-out: IC50 TAK1, n = 2.

The target of assay [5] is T3, ULK2 (Homo sapiens, UniProt Q8IYT8).
T3 sequence (Q8IYT8 1-1036): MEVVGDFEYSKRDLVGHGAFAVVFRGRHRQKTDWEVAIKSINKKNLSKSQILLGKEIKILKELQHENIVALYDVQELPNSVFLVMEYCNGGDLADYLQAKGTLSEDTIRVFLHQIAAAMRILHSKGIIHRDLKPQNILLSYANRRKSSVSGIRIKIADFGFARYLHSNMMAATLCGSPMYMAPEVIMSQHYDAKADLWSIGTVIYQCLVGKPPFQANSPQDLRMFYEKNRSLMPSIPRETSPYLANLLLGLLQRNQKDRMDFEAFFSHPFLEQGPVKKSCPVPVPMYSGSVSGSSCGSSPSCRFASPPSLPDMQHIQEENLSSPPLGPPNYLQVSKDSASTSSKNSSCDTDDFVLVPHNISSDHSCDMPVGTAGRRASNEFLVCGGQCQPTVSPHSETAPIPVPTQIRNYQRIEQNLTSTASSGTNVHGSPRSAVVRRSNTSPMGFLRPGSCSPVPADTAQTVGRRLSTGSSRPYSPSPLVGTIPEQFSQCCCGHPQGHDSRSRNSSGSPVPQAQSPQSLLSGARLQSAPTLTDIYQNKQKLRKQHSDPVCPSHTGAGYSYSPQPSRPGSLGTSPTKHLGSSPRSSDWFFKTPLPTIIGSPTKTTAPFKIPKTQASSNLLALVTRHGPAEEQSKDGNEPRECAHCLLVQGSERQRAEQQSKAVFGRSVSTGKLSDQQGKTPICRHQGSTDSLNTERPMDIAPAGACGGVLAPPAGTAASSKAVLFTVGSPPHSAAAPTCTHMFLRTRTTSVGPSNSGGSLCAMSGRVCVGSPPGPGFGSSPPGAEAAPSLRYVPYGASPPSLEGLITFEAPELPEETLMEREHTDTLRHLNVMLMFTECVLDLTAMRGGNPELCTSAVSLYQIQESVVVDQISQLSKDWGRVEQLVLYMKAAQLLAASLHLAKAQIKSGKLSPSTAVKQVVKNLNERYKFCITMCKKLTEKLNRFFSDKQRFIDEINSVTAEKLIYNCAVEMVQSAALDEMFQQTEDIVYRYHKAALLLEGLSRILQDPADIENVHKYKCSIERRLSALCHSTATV
The assay is described as follows: Dose–response of top 10 kinase hits. It is filed as biochemical. As to conditions: read-out: IC50 ULK2, n = 2.

For assay [6], the target named is CLK2 (Homo sapiens, UniProt P49760). The assay is described as follows: Dose–response of top 10 kinase hits. The class given is biochemical.
CLK2, sequence (P49760 whole entry): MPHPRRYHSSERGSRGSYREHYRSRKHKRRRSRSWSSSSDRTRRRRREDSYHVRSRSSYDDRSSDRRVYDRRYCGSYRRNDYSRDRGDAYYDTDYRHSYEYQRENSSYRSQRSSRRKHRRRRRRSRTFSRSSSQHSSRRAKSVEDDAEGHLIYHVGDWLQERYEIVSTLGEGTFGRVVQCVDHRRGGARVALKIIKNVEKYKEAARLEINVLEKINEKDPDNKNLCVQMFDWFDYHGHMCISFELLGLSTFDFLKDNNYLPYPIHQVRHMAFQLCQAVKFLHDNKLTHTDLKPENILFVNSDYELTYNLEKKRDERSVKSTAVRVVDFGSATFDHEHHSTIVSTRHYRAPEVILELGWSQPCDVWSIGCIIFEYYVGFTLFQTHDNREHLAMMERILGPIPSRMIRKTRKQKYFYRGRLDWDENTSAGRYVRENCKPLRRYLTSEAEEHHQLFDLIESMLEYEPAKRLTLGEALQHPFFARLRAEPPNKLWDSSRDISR
In assay [7] the test system is TNF expression in THP-1 cells. The assay is described as follows: Cytokine dose–response curves in THP-1 cells. It is filed as cell-based, human. The following applies: read-out: IC50 TNF expression; LPS-stimulated THP-1, 24 h. In outline:
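THP-1 cells differentiated with PMA (100 nM) for up to 72 h, then rested 24 h in PMA-free RPMI. Pretreated with test compound (3.2 nM–32 μM) or DMSO vehicle, then stimulated with LPS (10 ng/mL). After 24 h, TNF, IL-6 and IL-1β in supernatant measured by Luminex and expressed as percent of vehicle control; n = 3.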

In assay [8] the target is IRAK1 (Homo sapiens, UniProt P51617). The assay is described as follows: MRC Dundee kinase panel screen at 10 μM. It is filed as biochemical.
IRAK1, sequence (P51617 whole entry): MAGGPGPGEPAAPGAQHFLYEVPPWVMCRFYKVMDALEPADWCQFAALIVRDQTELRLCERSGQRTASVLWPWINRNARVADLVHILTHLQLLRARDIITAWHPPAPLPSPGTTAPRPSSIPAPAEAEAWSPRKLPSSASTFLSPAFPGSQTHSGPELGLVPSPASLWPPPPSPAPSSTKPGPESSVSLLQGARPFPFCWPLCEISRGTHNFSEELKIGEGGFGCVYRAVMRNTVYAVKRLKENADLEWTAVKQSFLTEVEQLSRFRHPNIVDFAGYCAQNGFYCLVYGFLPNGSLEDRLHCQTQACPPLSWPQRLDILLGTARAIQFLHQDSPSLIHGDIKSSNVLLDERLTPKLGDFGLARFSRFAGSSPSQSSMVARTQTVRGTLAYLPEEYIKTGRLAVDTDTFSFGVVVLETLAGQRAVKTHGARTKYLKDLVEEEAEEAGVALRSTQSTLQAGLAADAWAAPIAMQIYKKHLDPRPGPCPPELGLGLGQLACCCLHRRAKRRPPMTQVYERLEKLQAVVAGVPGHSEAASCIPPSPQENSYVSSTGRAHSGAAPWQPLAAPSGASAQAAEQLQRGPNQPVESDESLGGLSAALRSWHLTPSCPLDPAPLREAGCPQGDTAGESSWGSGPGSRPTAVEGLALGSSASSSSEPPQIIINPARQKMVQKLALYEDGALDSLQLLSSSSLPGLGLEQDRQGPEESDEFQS

CSNK1G2, sequence (P78368 whole entry): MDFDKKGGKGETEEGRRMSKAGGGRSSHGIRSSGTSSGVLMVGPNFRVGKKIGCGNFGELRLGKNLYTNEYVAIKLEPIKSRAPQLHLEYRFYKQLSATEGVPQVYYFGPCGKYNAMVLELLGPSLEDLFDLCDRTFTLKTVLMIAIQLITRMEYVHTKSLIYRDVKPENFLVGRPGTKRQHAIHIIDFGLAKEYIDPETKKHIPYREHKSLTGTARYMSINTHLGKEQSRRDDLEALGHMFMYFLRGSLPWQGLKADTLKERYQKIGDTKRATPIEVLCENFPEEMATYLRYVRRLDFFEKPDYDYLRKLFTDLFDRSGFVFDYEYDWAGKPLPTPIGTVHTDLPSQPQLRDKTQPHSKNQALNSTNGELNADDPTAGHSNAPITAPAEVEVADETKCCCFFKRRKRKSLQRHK
CAMKKβ−1, sequence (Q96RR4 whole entry): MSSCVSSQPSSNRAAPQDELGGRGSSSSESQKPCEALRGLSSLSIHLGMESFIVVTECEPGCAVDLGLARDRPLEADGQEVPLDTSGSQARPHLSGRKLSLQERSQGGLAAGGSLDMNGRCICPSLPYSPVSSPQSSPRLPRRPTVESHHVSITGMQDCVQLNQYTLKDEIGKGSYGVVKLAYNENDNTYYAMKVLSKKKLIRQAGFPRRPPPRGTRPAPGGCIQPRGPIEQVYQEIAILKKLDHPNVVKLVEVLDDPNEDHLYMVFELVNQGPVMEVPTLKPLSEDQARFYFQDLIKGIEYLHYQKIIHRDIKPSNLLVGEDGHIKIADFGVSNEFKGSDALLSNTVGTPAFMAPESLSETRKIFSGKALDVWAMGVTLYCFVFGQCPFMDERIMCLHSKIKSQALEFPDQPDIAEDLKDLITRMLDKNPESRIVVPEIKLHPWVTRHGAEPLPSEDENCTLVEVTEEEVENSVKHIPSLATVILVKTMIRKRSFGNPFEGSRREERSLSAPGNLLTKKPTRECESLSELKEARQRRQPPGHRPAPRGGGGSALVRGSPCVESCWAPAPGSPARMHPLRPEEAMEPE

On to `CCCn1c(NC(=O)c2cccc(C(N)=O)c2)nc2ccc(CN3CCCCC3)cc21` [HS-276], for which the IC50 in assay [1] is 1280 nM; in assay [2], 809 nM; in assay [3] (read-out: TAK1 IC50), 2.5 nM; in assay [4], 8 nM; in assay [5], 63 nM; in assay [6] (read-out: IC50 CLK2, dose–response, n = 2), 29 nM. Besides, the IC50 in assay [7] was 138 nM. In assay [3] (TAK1), this compound had a Ki of 2.5 nM. The “TAK1 more potently inhibited than CLK2” value in assay [6] (from dose–response IC50 values) is reported as 3.6 fold. For the same compound, the enzymatic activity in assay [8] is recorded as under 15%.
